From the EternaBench riboswitch data

Tested on: MS2 coat protein
Assay: apparent Kd, MS2 coat protein; higher = weaker binding; RNA-MaP array; FMN 200 µM where present
Outline: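 Each design was made on Illumina sequencing-chip clusters by stalled E. coli RNA polymerase and titrated with SNAP-549-labelled MS2 coat protein from 0.7 or 1.5 nM, doubling to 3 µM, in the absence and then the presence of constant ligand. The buffer was 100 mM Tris-HCl pH 7.5, 80 mM KCl, 4 mM MgCl2, BSA, DTT, yeast tRNA and Tween-20. The apparent Kd is the median of filtered per-cluster fits of binding curves, with green signal normalised to red-channel RNA signal and control-cluster median Fmax.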

[1] = designed as: ON switch for flavin mononucleotide, no ligand
[2] = ligand present: flavin mononucleotide, designed as: ON switch for flavin mononucleotide
[3] = designed as: OFF switch for flavin mononucleotide, no ligand
[4] = ligand present: flavin mononucleotide, designed as: OFF switch for flavin mononucleotide

Sequence	apparent Kd [1]	apparent Kd [2]	apparent Kd [3]	apparent Kd [4]
GGAUCCAACACAGGAUAUGCUGGACUUUGUCCAGCAGAAGGGUGUACAUGAGGAUCACCCAUGUAUUGGAUCCAUAUAUUUAAU	0.996 µM	0.0808 µM	–	–
UUAUUAUAUGUAGGAUAUGCAUAUUGUUGUUAUGCAGAAGGACAUGAGGAUCACCCAUGUAUAUUAUUGUUAUAUAUUAUAUAU	–	–	0.0234 µM	0.0367 µM
AAGCGGGUCUUCAGGGUAAUGAACAUGAGGAUCACCCAUGUGCAGGAUAUGACGGAUCCGCACCGUCAGAAGGGCACUAAGUAC	–	–	0.0246 µM	0.0699 µM
GUGCGGUGAGGAUAUACGUAGGUGAAAAUCUGUGUGUUCCUACAUGAGGAUCACCCAUGUAGAAGGCAUGGCAC	–	–	0.148 µM	0.0453 µM
GUGAGGUCAGGAUAUGCAUGGCGGGACUUGCGUCGUGGCGUGCAGAAGGGACAUGAGGAUCACCCAUGUGGAGC	–	–	0.0816 µM	0.194 µM
AUGAAGAAUUAAGGAUAUUGAUUACAUAUGUUUAACAUGAGGAUCACCCAUGUGGGUUGCGGUAUCGAGAAGGUAAAUUAAAAG	0.198 µM	0.178 µM	–	–
CAGGUAGACUGAGGAUAUACAGACCUAGUCUAUCUAGGUCAAGUCCUUACAUGAGGAUCACCCAUGUAGAAGGCAGUCUGCCUG	–	–	0.0195 µM	0.0527 µM
GUCAGCUCGUGAGGAUAUACAACACUGCUUCGGCAGUGUAUUAAGAUCACAUGAGGAUCACCCAUGUAGAAGGCACGUGCUGAU	–	–	0.0125 µM	0.276 µM
AUAUGAUUAAGAGGAUAUAUACAACAUGAGGAUCACCCAUGUACCCAUGUAGUAGAAGGUUUGUUUUUAUAUAAUAAUAUAAUU	0.0748 µM	0.0521 µM	–	–
GCCGACCAGAAGUCGGUACGGAGGAGAAGGCGCCUCCUGGGUCCACAUGAGGAUCACCCAUGUGGCGAGGAUAUCCUCAGUUUU	–	–	0.0164 µM	0.126 µM
UGAUAGGACACAGGAUAUACGUGCUAGAGAUACUAGCAAAAUUUCCUCACAUGAGGAUCACCCAUGUAGAAGGGUGUCCUAUCU	–	–	0.0103 µM	0.135 µM
AUUAUUUAAGUCAGGAUAUCGUAUUUAUUUAAAUACGAGAAGGGACAUGAGGAUCACCCAUGUAAUAAAUUUUU	–	–	0.0169 µM	0.0229 µM
AUGGAUAUCACAGGAUAUGCCCGGGAUACCCGGGCAGAAGGGUGAUCCAUCCUAUGUAAAUACAUGAGGAUCACCCAUGUGUCC	0.075 µM	0.0712 µM	–	–
UGUUGUAUUACAGGAUAUCUAUGUUUUUUAUUUAGAGAAGGGUAUUCACAUGAGGAUCACCCAUGUAUAUACGAGGAAGUUGUG	0.049 µM	0.049 µM	–	–
AUGUUACAUGAGGAUCACCCAUGUGAGGAUAUGUGUACUGGUAAAAAAGUGUUUGGCCACAGAAGGCAUUUGGA	–	–	0.0291 µM	0.0312 µM
AAAUACGUUUCGUAGCAGUGUCAUCGAGAAGGCCCUGACAUGAGGAUCACCCAUGUUGUUACAUGGGAGGAUAUCGAUGAUAAA	0.0162 µM	0.00552 µM	–	–
AAAAAACAUGAGGAUCACCCAUGUAAGGAUAUGCAAAAAAAAAAAAAAAAAAAAAAAAGCAGAAGGUACAAAAA	–	–	0.0343 µM	0.062 µM
CCAGAUUUCACAGGAUAUAUUGAUGACAUGAGGAUCACCCAUGUACCGGCAGUAGAAGGGUGAACGCUCGUGACCACGUGCGUG	0.253 µM	0.134 µM	–	–

Sequence	apparent Kd [1]	apparent Kd [2]	apparent Kd [3]	apparent Kd [4]
AUCUUGAGAGGAUAUACAUGAGGAUCACCCAUGUUGCUAACACCAUGCGCUCAUUUACGUAGAAGGCUCAUCCG	–	–	0.0211 µM	0.0404 µM
UUUAUAUUCAGAGGAUAUUAAUGUUGUAUAAUAUAAGAAGGCUGUUUGUUUUGUAAAGUUAUUAUACAUGAGGAUCACCCAUGU	0.0206 µM	0.0169 µM	–	–
CCCGGGCCUGUGAGGAUAUCGGGCCCGAAAGGGCCCGAGAAGGCACAUGAGGAUCACCCAUGUAAGGGUUUGGG	–	–	0.0274 µM	0.0197 µM
UUGCAGUGCGGGUAGGAUAUGUAGGGUGGUACAUGAGGAUCACCCAUGUGUCCACCCUUCGACCGGCAGAAGGGCCUAUCACUGC	0.0171 µM	0.0156 µM	–	–
GAGUAGAUCCGAGGAUAUACAAUCCGGAAACGGUACAUGAGGAUCACCCAUGUAGAAGGCGGAUCUACAGGUACUAAAGUACCA	–	–	0.00624 µM	0.00812 µM
AGCUGUGGCCGAGGAUAUCUAACUUCAAUAACCGAAAUAUAAUCGGACAUGAGGAUCACCCAUGUAGAGAAGGCGGUCUCAGCA	–	–	0.0152 µM	0.0201 µM
CUGUAUCGGUCAGGAUAUGUGCGUAAACUGUGAACAGAAGGGACCGUACAUGAGGAUCACCCAUGUCCGGGACUCCUUAUGCCU	–	–	0.0181 µM	0.0222 µM
UUAAUGUCAGGAUAUCUUAGGUGGGUGCGAAGAUUCAUUUUGGAGAAGGGACAUGAGGAUCACCCAUGUACCUU	–	–	0.0187 µM	0.0195 µM
AAACUAGUAGAGGAUAUUCCAGGCAGUGUUUGAGAAGAAGGCUACACAUGAGGAUCACCCAUGUGGCCUGGUGG	–	–	0.0136 µM	0.0171 µM
UCUACAUAGAUUCAUCAAUACAGUAAGGAUAUGAGAUACAUGAGGAUCACCCAUGUGCAUGUGGAUUAGAAGGUACAAUUAACU	–	–	0.0168 µM	0.0149 µM
UCGUUGUCAGGAUAUCGUGUAUACAACUUUAGUUUUAUGUUCGAGAAGGGACAUGAGGAUCACCCAUGUUACGU	–	–	0.065 µM	0.239 µM
GUGCAGAUGUAAGGAUAUCGACUGGAUAACAGUCGAGAAGGUACAUGAGGAUCACCCAUGUAAAUGAAAGAUAAUAAACUGCAC	–	–	0.0144 µM	0.0249 µM
AGAAACUACGAGAAGGACAUAUGGUUCUUCAGAUACAUGAGGAUCACCCAUGUAGGAUAUCGUAGUUUCAGGAUCGUGAGAUCA	–	–	0.00651 µM	0.00968 µM
AAUAACAGAGGAUAUACUAUUUUAUGUGUUUGUUAUUUUAAACAUGAGGAUCACCCAUGUAGAAGGCUGAGUAA	–	–	0.0267 µM	0.0269 µM
UUUUUCUCAGGAUAUACAUGAGGAUCACCCAUGUAUAUUGAAGAUAAUACAUGGGAAUGUAGAAGGGAGCUCAU	–	–	0.109 µM	0.115 µM
AAUCCACAUGAGGAUCACCCAUGUCAGGAUAUCGCGCGCGCGUUUUCGGUCUUUCGCGCGAGAAGGGACGGCUG	–	–	0.0177 µM	0.0235 µM
UGUUGUAUUACAGGAUAUCUAUGGUUUUUAUUUAGAGAAGGGUAUUCACAUGAGGAUCACCCAUGUAUAUACGAGGAAGUUGUG	0.0575 µM	0.0637 µM	–	–
CUUUGAUGAGGAUAUCGAGGUUAGUACAUGAGGAUCACCCAUGUUAUCCAGGUGUCGGUUCGAGAAGGUAUUGGAC	–	–	0.0167 µM	0.0185 µM
